{"source": "ChEMBL document CHEMBL3525897", "about": "“Metabolism and quantification of [(18)F]DPA-714, a new TSPO positron emission tomography radioligand” (Drug Metab Dispos, 2013)", "key": {"[1]": {"assay": "Retention time in baboon plasma treated with [18F]DPA-714 by radio-HPLC analysis", "format": "ADME, cell-free", "details": "papio anubis; call rule not given here", "method_in_brief": "(§1)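 Isoflurane-anaesthetized baboons, 6 PET experiments. Arterial femoral plasma sampled 0-120 min and centrifuged at 4°C, then deproteinated with acetonitrile; pellet radioactivity counted and treated as metabolite. Supernatant run on radio-HPLC (C18 preparative, 0.1% TFA water/acetonitrile 20-80% over 10 min, 5 mL/min). Counts decay-corrected to injection. Parent fraction as % total; data fitted to two exponentials; mean ± sd.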"}, "Liver microsome": {"tested_on": "Liver microsome", "assay": "Drug level in Sprague-Dawley rat liver microsomes treated with DPA-714 after 15 to 60 mins by LC-MS/MS analysis"}, "[2]": {"assay": "Retention time of the compound by LC-MS analysis", "format": "physicochemical", "method_in_brief": "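Separation of DPA-714 and its metabolites by LC-MS on reverse-phase Atlantis C18 column (2.1x150 mm) with electrospray ionization.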"}, "[3]": {"assay": "Biodistribution in baboon vertebral bodies at 276 +/- 60 MBq, iv up to 90 mins by PET analysis", "format": "ADME, organism-based", "details": "papio anubis, in vivo, 1.5 h", "method_in_brief": "(§2)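 Whole-body PET (HR+) in male Papio anubis baboons after i.v. 276 ± 60 MBq (4.8 ± 2.1 nmol) [18F]DPA-714. 2D transmission scans for attenuation correction. 3D emission scans of 1 to 4 min per bed step, acquired up to 90 min post-injection. Uptake reported as SUVmax.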"}, "[4]": {"assay": "Biodistribution in baboon gallbladder at 276 +/- 60 MBq, iv measured at 42 mins by PET analysis", "format": "ADME, organism-based, Gall bladder", "details": "papio anubis, in vivo, 0.7 h", "method_in_brief": "as §2"}, "[5]": {"assay": "Biodistribution in baboon duodenum at 276 +/- 60 MBq, iv by PET analysis", "format": "ADME, organism-based", "details": "papio anubis, in vivo", "method_in_brief": "as §2"}, "[6]": {"assay": "Ratio of drug level in brain to plasma in Sprague-Dawley rat at 32.1 +/- 2.8 MBq, iv measured at 120 mins by radio-HPLC analysis", "format": "ADME, organism-based", "details": "brain and plasma, 32.1 MBq, read-out: BPR", "method_in_brief": "(§3)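 Male Sprague-Dawley rats (250-300 g) given 32.1 ± 2.8 MBq [18F]DPA-714 by tail vein and decapitated 120 min later. Brain sonicated twice in acetonitrile on ice, extracts pooled and concentrated. Plasma acetonitrile-deproteinated. Parent and radiometabolites separated by radio-HPLC (C18, 0.1% TFA water/acetonitrile gradient 20-80% B). Expressed as %ID/g. Thighbone cortex and marrow also counted. Mean ± sd of 2 experiments, 2 rats each.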"}, "[7]": {"assay": "Biodistribution in baboon parotid gland at 276 +/- 60 MBq, iv up to 90 mins by PET analysis", "format": "ADME, organism-based", "details": "papio anubis, in vivo, 1.5 h", "method_in_brief": "as §2"}, "[8]": {"assay": "Biodistribution in baboon liver at 276 +/- 60 MBq, iv up to 90 mins by PET analysis", "format": "ADME, organism-based", "details": "papio anubis, in vivo, 1.5 h", "method_in_brief": "as §2"}, "[9]": {"assay": "Biodistribution in Sprague-Dawley rat thighbone cortex at 32.1 +/- 2.8 MBq, iv measured at 120 mins by radio-HPLC analysis", "format": "ADME, organism-based, Bone element", "details": "32.1 MBq", "method_in_brief": "as §3"}, "[10]": {"assay": "Metabolic stability of the compound in baboon plasma assessed as compound remaining by SPE method", "format": "ADME, cell-free", "details": "papio anubis", "method_in_brief": "(§4)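 Baboon arterial plasma, five samples per animal, n=3. 200 μL diluted to 400 μL with 4% HCl and loaded on HLB SPE cartridge. Washed with water, then 35/65 acetonitrile/water; parent eluted with acetonitrile. All fractions and cartridge counted. Parent given as % of eluted radioactivity or of initial sample. Compared with radio-HPLC; mono-exponential fit.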"}, "[11]": {"assay": "Biodistribution in Sprague-Dawley rat brain at 32.1 +/- 2.8 MBq, iv measured at 120 mins by radio-HPLC analysis", "format": "ADME, organism-based", "details": "32.1 MBq", "method_in_brief": "as §3"}, "[12]": {"assay": "Biodistribution in baboon lung at 276 +/- 60 MBq, iv up to 90 mins by PET analysis", "format": "ADME, organism-based", "details": "papio anubis, in vivo, 1.5 h", "method_in_brief": "as §2"}, "[13]": {"assay": "Biodistribution in baboon heart at 276 +/- 60 MBq, iv up to 90 mins by PET analysis", "format": "ADME, organism-based", "details": "papio anubis, in vivo, 1.5 h", "method_in_brief": "as §2"}, "[14]": {"assay": "Retention time in baboon plasma by radio-HPLC analysis", "format": "ADME, cell-free", "details": "papio anubis", "method_in_brief": "as §1"}, "[15]": {"assay": "Biodistribution in baboon kidney at 276 +/- 60 MBq, iv measured at 10 mins by PET analysis", "format": "ADME, organism-based", "details": "papio anubis, in vivo", "method_in_brief": "as §2"}, "[16]": {"assay": "Metabolic stability of the compound in baboon plasma at 20 kBq/ml at 37 degC by radio-HPLC analysis", "format": "ADME, cell-free", "details": "papio anubis", "method_in_brief": "(§5)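 Plasma spiked with 20 kBq/mL [18F]DPA-714, triplicate. Extracted with acetonitrile at time zero, or after incubation at 37°C (190 min for baboon plasma). Parent peak area measured by radio-HPLC.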"}, "[17]": {"assay": "Biodistribution in baboon urinary bladder at 276 +/- 60 MBq, iv up to 90 mins by PET analysis", "format": "ADME, organism-based", "details": "papio anubis, in vivo, 1.5 h", "method_in_brief": "as §2"}, "[18]": {"assay": "Half life in baboon by SPE method", "format": "ADME, organism-based", "details": "papio anubis, in vivo", "method_in_brief": "as §4"}, "[19]": {"assay": "Biodistribution in Sprague-Dawley rat plasma at 32.1 +/- 2.8 MBq, iv measured at 120 mins by radio-HPLC analysis", "format": "ADME, organism-based", "details": "32.1 MBq", "method_in_brief": "as §3"}, "[20]": {"assay": "Drug recovery in baboon by SPE method", "format": "ADME, organism-based", "details": "papio anubis, in vivo; read-out: Drug recovery", "method_in_brief": "as §4"}, "[21]": {"assay": "Drug metabolism in baboon assessed as compound remaining measured at 120 mins by radio-HPLC analysis", "format": "ADME, organism-based", "details": "papio anubis, in vivo; read-out: Stability", "method_in_brief": "as §1"}, "Brain": {"tested_on": "Brain", "assay": "Metabolic stability of the compound in Sprague-Dawley rat brain homogenate at 37 kBq at 37 degC by radio-HPLC analysis", "format": "ADME, tissue-based", "method_in_brief": "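Rat brain sonicated in 0.1 M potassium phosphate, pH 7.4, at 4°C and spiked with 37 kBq [18F]DPA-714. Aliquots extracted with acetonitrile at time zero and after 180 min at 37°C. Analysed by radio-HPLC.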"}, "[22]": {"assay": "Drug metabolism in baboon assessed as compound remaining measured at 30 mins by radio-HPLC analysis", "format": "ADME, organism-based", "details": "papio anubis, in vivo; read-out: Stability", "method_in_brief": "as §1"}, "[23]": {"assay": "Biodistribution in baboon spleen at 276 +/- 60 MBq, iv up to 90 mins by PET analysis", "format": "ADME, organism-based", "details": "papio anubis, in vivo, 1.5 h", "method_in_brief": "as §2"}, "[24]": {"assay": "Biodistribution in Sprague-Dawley rat bone marrow at 32.1 +/- 2.8 MBq, iv measured at 120 mins by radio-HPLC analysis", "format": "ADME, organism-based", "details": "32.1 MBq", "method_in_brief": "as §3"}, "Plasma": {"tested_on": "Plasma", "assay": "Metabolic stability of the compound in Sprague-Dawley rat plasma at 20 kBq/ml at 37 degC by radio-HPLC analysis", "format": "ADME, cell-free", "method_in_brief": "as §5"}, "[25]": {"assay": "Biodistribution in baboon kidney at 276 +/- 60 MBq, iv measured at 90 mins by PET analysis", "format": "ADME, organism-based", "details": "papio anubis, in vivo, 1.5 h", "method_in_brief": "as §2"}, "[26]": {"assay": "Drug metabolism in baboon urine assessed as compound remaining measured at 180 mins by radio-HPLC analysis", "format": "ADME, tissue-based", "details": "papio anubis, read-out: Stability", "method_in_brief": "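Baboon urine collected by catheter at 180 min after injection. 1 mL injected directly onto the plasma radio-HPLC system (C18, 0.1% TFA water/acetonitrile gradient).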"}, "[27]": {"assay": "Chemical stability of the compound in saline", "format": "physicochemical", "details": "buffer"}, "[28]": {"assay": "Half life in baboon by radio-HPLC analysis", "format": "ADME, organism-based", "details": "papio anubis, in vivo", "method_in_brief": "as §1"}}, "data": [{"smiles": "CCNC(=O)Cc1c(-c2ccc(OCC[18F])cc2)nn2c(C)cc(C)nc12", "values": [{"measurement": "Retention_time", "setting": "[1]", "result": 8.583, "unit": "min"}]}, {"smiles": "CCN(CC)C(=O)Cc1c(-c2ccc(OCCF)cc2)nn2c(CO)cc(CO)nc12", "values": [{"measurement": "Drug metabolism", "setting": "Liver microsome", "result": "metabolite_detected"}, {"measurement": "Retention_time", "setting": "[2]", "result": 14.28, "unit": "min"}]}, {"smiles": "CCN(CC)C(=O)Cc1c(-c2ccc(OCC[18F])cc2)nn2c(C)cc(C)nc12", "note": "[DPA-714 F-18]", "values": [{"measurement": "SUVmax", "setting": "[3]", "result": 1.99}, {"measurement": "SUVmax", "setting": "[4]", "result": 7.31}, {"measurement": "Drug uptake", "setting": "[5]", "result": "Active"}, {"measurement": "Kp at 2 h", "setting": "[6]", "result": 11}, {"measurement": "SUVmax", "setting": "[7]", "result": 1.93}, {"measurement": "SUVmax", "setting": "[8]", "result": 6.28}, {"measurement": "tissue uptake at 2 h", "setting": "[9]", "result": 35, "unit": "%"}, {"measurement": "Stability", "setting": "[10]", "result": 95, "unit": "%"}, {"measurement": "tissue uptake at 2 h", "setting": "[11]", "result": 85, "unit": "%"}, {"measurement": "SUVmax", "setting": "[12]", "result": 5.67}, {"measurement": "SUVmax", "setting": "[13]", "result": 7.42}, {"measurement": "Retention_time", "setting": "[14]", "result": 10.083, "unit": "min"}, {"measurement": "SUVmax", "setting": "[15]", "result": 12.7}, {"measurement": "Stability", "setting": "[16]", "result": 190, "unit": "min"}, {"measurement": "SUVmax", "setting": "[17]", "result": 6.5}, {"measurement": "half-life", "setting": "[18]", "result": 12, "unit": "min"}, {"measurement": "tissue uptake at 2 h", "setting": "[19]", "result": 15, "unit": "%"}, {"measurement": "recovery", "setting": "[20]", "result": 94, "unit": "%"}, {"measurement": "remaining at 2 h", "setting": "[21]", "result": 11, "unit": "%"}, {"measurement": "Stability", "setting": "Brain", "result": 180, "unit": "min"}, {"measurement": "remaining at 0.5 h", "setting": "[22]", "result": 46, "unit": "%"}, {"measurement": "SUVmax", "setting": "[23]", "result": 7.57}, {"measurement": "tissue uptake at 2 h", "setting": "[24]", "result": 65, "unit": "%"}, {"measurement": "Stability", "setting": "Plasma", "result": 180, "unit": "min"}, {"measurement": "SUV", "setting": "[25]", "result": 4.6}, {"measurement": "remaining at 3 h", "setting": "[26]", "result": "< 2", "unit": "%"}, {"measurement": "Stability", "setting": "[27]", "result": "Stable"}, {"measurement": "half-life", "setting": "[28]", "result": 19, "unit": "min"}]}, {"smiles": "CCNC(=O)Cc1c(-c2ccc(OCCF)cc2)nn2c(C)cc(CO)nc12", "values": [{"measurement": "Drug metabolism", "setting": "Liver microsome", "result": "metabolite_detected"}, {"measurement": "Retention_time", "setting": "[2]", "result": 13.88, "unit": "min"}]}, {"smiles": "CCN(CC)C(=O)Cc1c(-c2ccc(OCCF)cc2)nn2c(CO)cc(C)nc12", "values": [{"measurement": "Drug metabolism", "setting": "Liver microsome", "result": "metabolite_detected"}, {"measurement": "Retention_time", "setting": "[2]", "result": 15.85, "unit": "min"}]}]}
